Assay results reported in ChEMBL document CHEMBL4382268, “Glycyrrhetinic acid derivatives containing aminophosphonate ester species as multidrug resistance reversers that block the NF-κB pathway and cell proliferation” (Bioorg Med Chem Lett, 2018).

Experiments:
L02 = assay: Antiproliferative activity against human HL-7702 cells after 48 hrs by MTT assay; format: functional, cell-based; conditions: L02, 48 h
In short: (§1)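 MTT read-out of antiproliferative activity across cancer lines HepG-2, NCI-H460, MGC-803, A549 and MG-63 and normal liver line HL-7702. IC50 given as mean ± S.D. of three separate experiments, each run in triplicate.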

[1] = Inhibition of TNF-alpha induced NF-kappaB activation in human A549 cells after 7 hrs by Bright-Glo luciferase reporter gene assay; format: cell-based; conditions: Homo sapiens, A549, 7 h; read-out: IC50
In short: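 A549 cells transiently cotransfected with an NF-κB-Luc reporter and stimulated with TNF-α. Luciferase read-out of inhibition gives IC50, the mean of at least three independent experiments each with triplicates.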

HepG2 = assay: Antiproliferative activity against human HepG2 cells after 48 hrs by MTT assay; format: functional, cell-based; conditions: HepG2, 48 h; in short: as §1
NCI-H460 = assay: Antiproliferative activity against human NCI-H460 cells after 48 hrs by MTT assay; format: functional, cell-based; conditions: NCI-H460, 48 h; in short: as §1
MGC-803 = assay: Antiproliferative activity against human MGC803 cells after 48 hrs by MTT assay; format: functional, cell-based; conditions: MGC-803, 48 h; in short: as §1
A549 = assay: Antiproliferative activity against human A549 cells after 48 hrs by MTT assay; format: functional, cell-based; conditions: A549, 48 h; in short: as §1
MG-63 = assay: Antiproliferative activity against human MG63 cells after 48 hrs by MTT assay; format: functional, cell-based; conditions: MG-63, 48 h; in short: as §1

| SMILES | IC50 (L02) [µM] | IC50 [1] [µM] | IC50 (HepG2) [µM] | IC50 (NCI-H460) [µM] | IC50 (MGC-803) [µM] | IC50 (A549) [µM] | IC50 (MG-63) [µM] |
| --- | --- | --- | --- | --- | --- | --- | --- |
| CCOP(=O)(OCC)C(Nc1ccc(CC(=O)NCCCNC(=O)[C@@]2(C)CC[C@]3(C)CC[C@]4(C)C(=CC(=O)[C@@H]5[C@@]6(C)CC[C@H](O)C(C)(C)[C@@H]6CC[C@]54C)[C@@H]3C2)cc1)c1ccc(Br)cc1 (stereo partly drawn) | > 50 | > 30 | 35.6 | 20.3 | 35.7 | 31.9 | 25.1 |
| CCOP(=O)(OCC)C(Nc1ccc(CC(=O)NCCCNC(=O)[C@@]2(C)CC[C@]3(C)CC[C@]4(C)C(=CC(=O)[C@@H]5[C@@]6(C)CC[C@H](OC(C)=O)C(C)(C)[C@@H]6CC[C@]54C)[C@@H]3C2)cc1)c1ccc(OC)cc1 (stereo partly drawn) | > 50 | 5.03 | 19.3 | 18.8 | 18.2 | 19.3 | 19.1 |
| CCOP(=O)(OCC)C(Nc1ccc(CC(=O)NCCCCNC(=O)[C@@]2(C)CC[C@]3(C)CC[C@]4(C)C(=CC(=O)[C@@H]5[C@@]6(C)CC[C@H](O)C(C)(C)[C@@H]6CC[C@]54C)[C@@H]3C2)cc1)c1cccc(OC)c1 (stereo partly drawn) | > 50 | 29.4 | 46.4 | 39.2 | > 50 | 48.3 | 45.6 |
| CCOP(=O)(OCC)C(Nc1ccc(CC(=O)NCCCCNC(=O)[C@@]2(C)CC[C@]3(C)CC[C@]4(C)C(=CC(=O)[C@@H]5[C@@]6(C)CC[C@H](OC(C)=O)C(C)(C)[C@@H]6CC[C@]54C)[C@@H]3C2)cc1)c1ccc(OC)cc1 (stereo partly drawn) | > 50 | 2.01 | 15.3 | 14.1 | 16.3 | 15.2 | 13.9 |
| CCOP(=O)(OCC)C(Nc1ccc(CC(=O)NCCCNC(=O)[C@@]2(C)CC[C@]3(C)CC[C@]4(C)C(=CC(=O)[C@@H]5[C@@]6(C)CC[C@H](OC(C)=O)C(C)(C)[C@@H]6CC[C@]54C)[C@@H]3C2)cc1)c1ccccc1 (stereo partly drawn) | > 50 | 22.1 | 31.6 | 23.2 | 21 | 30.3 | 25.3 |
| CCOP(=O)(OCC)C(Nc1ccc(CC(=O)NCCCCNC(=O)[C@@]2(C)CC[C@]3(C)CC[C@]4(C)C(=CC(=O)[C@@H]5[C@@]6(C)CC[C@H](OC(C)=O)C(C)(C)[C@@H]6CC[C@]54C)[C@@H]3C2)cc1)c1cccc(F)c1 (stereo partly drawn) | > 50 | 27.4 | 21.3 | 28.2 | 21 | 26.4 | 22.8 |
| CCOP(=O)(OCC)C(Nc1ccc(CC(=O)NCCCNC(=O)[C@@]2(C)CC[C@]3(C)CC[C@]4(C)C(=CC(=O)[C@@H]5[C@@]6(C)CC[C@H](OC(C)=O)C(C)(C)[C@@H]6CC[C@]54C)[C@@H]3C2)cc1)c1cccc(Br)c1 (stereo partly drawn) | > 50 | > 30 | > 50 | > 50 | > 50 | > 50 | > 50 |
| CCOP(=O)(OCC)C(Nc1ccc(CC(=O)NCCCCNC(=O)[C@@]2(C)CC[C@]3(C)CC[C@]4(C)C(=CC(=O)[C@@H]5[C@@]6(C)CC[C@H](OC(C)=O)C(C)(C)[C@@H]6CC[C@]54C)[C@@H]3C2)cc1)c1cccc(Br)c1 (stereo partly drawn) | > 50 | 27.1 | 48.2 | 47.6 | 41.8 | 39.6 | > 50 |
| CCOP(=O)(OCC)C(Nc1ccc(CC(=O)NCCCCNC(=O)[C@@]2(C)CC[C@]3(C)CC[C@]4(C)C(=CC(=O)[C@@H]5[C@@]6(C)CC[C@H](OC(C)=O)C(C)(C)[C@@H]6CC[C@]54C)[C@@H]3C2)cc1)c1cccc(OC)c1 (stereo partly drawn) | > 50 | 23.4 | 35.3 | 27.4 | 32.9 | 27.2 | 36.6 |
